This is one part of a sample in which hits are shown more often than they occur.
Phagocytosis inh: macrophage phagocytosis inhibition; J774A.1 macrophage IgG-bead phagocytosis, imaging; inhibition, % at 5 µM; 110,000 tested, 0.07% active; AID 1029;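 active = inhibition above the mean of the plate negative controls plus 5 SD, cut at about 13% in these data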;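 also: phagocytic index as fraction of beads internalized from green versus red external bead signal; plate controls were DMSO negative control for no effect and cytochalasin-D positive control for full effect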
Fibroblast inh: blocks proliferation of human lung fibroblasts. LL 47 human lung fibroblast viability, ATP luminescence; stronger effect = lower value. viability, % at 10 µM. 85,000 tested, 1.1% active. AID 719;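 active = viability at or below 50% in the single dose screen; inactive = viability above 50%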;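 also: compound exposure lasted 72 h before the ATP readout; 100% = median luminescence of untreated cell-only wells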
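Material: human LL 47 lung fibroblast cells; quantity: 1,150 cells/well; medium: IMEM plus 15% FBS; doses: 0.1% DMSO in all compound wells; timing: overnight attachment after seeding, then 72 h compound exposure at 37 °C; detection: CellTiter-Glo luminescence; measure: % viability of median cell-only signal; controls: cell-only wells, no compound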
HUVEC inhibit: human endothelial cell proliferation inhibition; HUVEC proliferation, CellTiter-Glo luminescence, 72 h; stronger effect = lower value; viability, % at 10 µM (by protocol); 86,000 tested, 1.1% active;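 active = viability at or below 30%; inactive = viability above 30%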;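 also: 100% = median luminescence of DMSO-only cell control wells on each plate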
H69AR inhibit: growth inhibitors of human H69AR lung tumor cells; H69AR lung tumor viability, ATP luminescence, 72 h; stronger effect = lower value; viability, % at 10 µM; 85,000 tested, 6% active; AID 598;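 active = viability at or below 40%; inactive = viability above 40%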;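 also: multidrug resistant small cell line overexpressing MRP-1 efflux transporter; 100% = mean luminescence of untreated control wells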
HCT116 bCat-KO: beta-catenin-lacking colon tumor cell growth suppression | HCT116 beta-catenin knockout viability, CellTiter-Glo, 60 h; stronger effect = lower value | 140,000 tested, 1.5% active | viability, % at 10 µM;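 active = viability at or under a set limit, the compound median less 4 SD, cut at about 6% in these data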;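 also: 0% = Hyamine 1622 control at 20 µM and 100% = untreated cell control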
HCT116 PTEN-null: PTEN-deleted cell growth suppression; HCT116 PTEN-null viability, CellTiter-Glo, 60 h; stronger effect = lower value; viability, % at 10 µM; 140,000 tested, 1.2% active;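 active = viability at or below a set limit, 4 SD under the median of all tested compounds, cut at about 3.7% in these data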;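 also: PTEN knockout HCT116 line with beta catenin targeted HCT116 as companion control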
An asterisk follows results filed as active; / = no result shown; + = active, no number; [ ] = dose if it differs, or a comment.

SMILES	Phagocytosis inh	Fibroblast inh	HUVEC inhibit	H69AR inhibit	HCT116 bCat-KO	HCT116 PTEN-null
COc1cc2cc(C(c3nnnn3C3CCCC3)N3CCc4ccccc43)c(=O)[nH]c2cc1OC (centres undefined)	2.5	36.5*	68.0	30.9*	77.5	83.5
CC1(C)Cc2c(sc3c4nnnn4c4nnnn4c23)CO1	-0.3	92.9	54.3	2.5*	8.2	14.3
CCn1cc(C2=NC(c3ccccc3)CO2)c2ccccc21 (centres undefined)	/	87.2	71.0	31.9*	91.5	89.7
O=C(CSc1nc(-c2ccco2)cc(C(F)(F)F)n1)Nc1cccnc1	-3.4	85.1	69.0	20.5*	67.8	65.2
CCc1ccc(OCC(=O)NC(=S)Nc2ccc(S(=O)(=O)NC3CCCCC3)cc2)cc1	0.8	/	/	/	95.0	103.5
Cc1cc(NC(=O)CSc2nc3sc(C)c(C)c3c(=O)n2C2CCCC2)no1	/	14.6*	44.6	15.2*	88.9	84.8
COc1cc(OC)cc(C(=O)N[C@H](C(=O)OCC(=O)Nc2ccc(C(C)C)cc2)C(C)C)c1	-3.1	/	/	/	83.8	86.3
Cc1cccc(-c2cc3c(nn2)-c2ccccc2C3=O)c1	0.4	84.2	59.0	18.7*	35.7	30.1
Cc1c(C(=O)NCc2cccs2)oc2ccc(S(=O)(=O)N3CCOCC3)cc12	-3.1	92.0	80.0	77.4	102.6	109.8
Cc1ccc(-n2c(SCC(=O)NCc3ccco3)nc3sc4c(c3c2=O)CC(C)(C)SC4)cc1	-0.3	104.9	91.8	54.4	64.8	57.3
CC(C)CN(CC(C)C)C(=O)C12CCC(C)(C(=O)O1)C2(C)C (centres undefined)	/	98.7	109.3	99.8	86.2	95.5
COc1cccc(-c2nnc(NC(=O)C(C)C)o2)c1	-0.2	99.1	97.0	81.2	91.5	73.8
COc1ccc(-c2cn3c(C)c(C(=O)N4CCc5ccccc5C4)sc3n2)cc1	/	102.2	63.8	21.9*	/	/
CCOC(=O)C(C(=O)OCC)c1cc(Br)c2noc3c2c1C(=O)c1ccccc1-3	0.8	/	/	/	1.3*	1.1*
OC(CNc1ccccc1)COc1ccc(OCC(O)CNc2ccccc2)cc1 (centres undefined)	0.2	/	/	/	1.7*	1.6*
COCCCNCCOCCOc1ccc(Cl)cc1C(C)(C)C	-1.4	/	/	/	0.9*	1.1*
CCC1SC(CC)C(=O)N(CC(=O)Nc2ccc3c(c2)OCO3)C1=O (centres undefined)	-11.9	/	/	/	95.2	93.4
CCN(CC)c1ccc(/C=c2\sc3nnc(-c4ccccc4Cl)n3c2=O)cc1	/	96.9	94.3	97.0	90.7	90.0
CCC(=O)c1cn(CC(=O)NCc2cccnc2)c2ccccc12	3.0	100.3	95.9	93.2	109.9	98.3
COc1cc2c(cc1OC)CN(c1nc(CN3CCCCC3)nc3sc4c(c13)CCCC4)CC2	3.0	/	/	/	21.7	19.0
CN1CCN(S(=O)(=O)c2ccc3c(c2)OCCO3)CC1	/	97.8	99.0	102.0	89.4	105.4
O=C(O)CCC(=O)Nc1nnc(C(F)(F)F)s1	-0.6	102.7	99.5	106.2	100.5	103.1
CC1CCCCN1S(=O)(=O)c1ccc2c(c1)CCN2C(=O)C1CCC1 (centres undefined)	/	93.1	102.8	42.7	80.3	72.3
Cc1ccc(-n2nc(C)c3c(C)c(CCC(=O)NCc4ccccc4)c(C)nc32)cc1	-0.4	77.2	66.0	32.2*	76.6	78.4
O=C(/C=C/c1c(Cl)cccc1Cl)n1cccn1	/	92.5	90.0	26.3*	99.3	99.5
SMILES	Phagocytosis inh	Fibroblast inh	HUVEC inhibit	H69AR inhibit	HCT116 bCat-KO	HCT116 PTEN-null
Cc1ccc(C(C[N+](=O)[O-])c2c(-c3ccccc3O)[nH][nH]c2=O)cc1 (centres undefined)	2.1	/	/	/	3.5*	3.6*
CCN1C(=O)/C(=C2/Sc3ccc(OC)cc3N2C)SC1=Nc1cccc(O)c1	0.8	79.9	95.0	23.8*	71.8	72.6
Cc1cc(NC(=O)CCS(=O)(=O)c2nc(-c3ccccc3)cc(C(F)(F)F)n2)no1	-2.1	5.6*	24.0*	0.7*	68.9	70.7
COc1ccc(NC(=O)CSc2nnc(C3CC3)n2-c2ccccc2)cc1	/	94.7	91.2	93.9	92.5	96.2
O=C(c1ccccc1)c1nn(-c2ccccc2)c(=O)cc1C(F)(F)F	/	/	/	/	17.2	13.8
COc1ccc(CNC(=O)c2c(N)n(CCCN3CCOCC3)c3nc4ccccc4nc23)cc1	-0.6	92.3	7.0*	1.2*	1.4*	1.7*
Cc1c(CCOC(=O)C2C3CC4CC(C3)CC2C4)sc[n+]1CC(=O)c1ccc(Br)cc1 (centres undefined)	-4.7	72.8	2.6*	0.9*	11.6	23.7
CCC(C)NC(=O)CSc1ncccc1C(=O)O (centres undefined)	-1.9	107.1	111.8	90.0	106.1	100.5
Cc1cccc(NC(=O)c2oc3ccc(S(=O)(=O)N4CCOCC4)cc3c2C)c1C	2.3	102.8	71.1	35.3*	85.7	75.3
Cc1cc(N2CCC(N(C)C3CCCC3)CC2)nc2cc(O)ccc12	0.3	66.1	75.7	1.1*	75.5	77.6
Cc1cccc(NC2=C(NC(=O)c3ccccc3)C(=O)c3ccccc3C2=O)c1	-1.1	/	/	/	3.6*	4.3
CCOC(=O)C1CCCN(C(=O)COC(=O)C2=COCCO2)C1 (centres undefined)	0.2	98.7	92.7	97.9	117.7	92.2
COc1ccc(S(=O)(=O)Nc2ccccc2OC)cc1NC(=O)c1cc2ccccc2oc1=O	-6.9	/	/	/	64.3	59.4
CCOc1cc(C(=S)N2CCCCC2)ccc1OCC(=O)NCc1ccccc1	-0.7	97.5	104.9	22.7*	92.7	98.5
O=C(Nc1cccc(C(=O)N2CCOCC2)c1)c1cccnc1	-0.5	103.9	87.3	94.5	100.7	97.5
Cc1cc(C)n(CC(O)Cn2c3ccc(Cl)cc3c3cc(Cl)ccc32)c(=O)n1 (centres undefined)	/	90.5	50.8	59.5	79.4	80.6
O=C1CCC/C(=N/NC(=O)C2CCN(S(=O)(=O)c3cccs3)CC2)C1	/	/	/	/	83.5	96.7
CS(=O)(=O)N(CCc1ccccc1)CC(=O)NCC1CCCO1 (centres undefined)	-1.8	102.8	92.6	80.0	84.8	91.3
Cn1c(SCC(=O)Nc2ccc(N3CCOCC3)cc2)nnc1-c1ccccc1	0.1	104.9	14.8*	85.8	106.6	118.8
CN(C)c1ccc(/C=C/C(=O)c2ccccc2)cc1[N+](=O)[O-]	-1.5	/	/	/	1.8*	1.4*
CCNc1ccc(Br)cc(C(=O)/C=C/c2ccc(Cl)cc2Cl)c1=O	/	92.4	21.1*	0.4*	2.5*	2.2*
Cc1cc2ncn(/N=C/c3cc(Br)ccc3O)c2cc1C	2.0	100.0	94.1	31.1*	83.5	89.3
Clc1ncnc2scc(C3COc4ccccc4O3)c12 (centres undefined)	/	79.8	62.1	7.0*	100.2	88.9
O=C(/C=C/c1ccc(Cl)cc1)NCc1ccco1	/	/	/	/	98.0	97.5
